Measurements taken from the EternaBench riboswitch data.

Test system: MS2 coat protein
Assay: apparent Kd, MS2 coat protein; higher = weaker binding; RNA-MaP array; FMN 200 µM where present
Method in brief: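 Stalled E. coli RNA polymerase transcribed the designs on Illumina sequencing-chip clusters. SNAP-549-labelled MS2 coat protein was titrated from 0.7 or 1.5 nM, doubling to 3 µM, without and then with constant ligand, in 100 mM Tris-HCl pH 7.5, 80 mM KCl, 4 mM MgCl2, BSA, DTT, yeast tRNA and Tween-20. Per-cluster binding curves were fitted to green signal normalised to red-channel RNA signal and control-cluster median Fmax. The apparent Kd is the median of the filtered fits.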

[1] = designed as: OFF switch for flavin mononucleotide, no ligand
[2] = ligand present: flavin mononucleotide, designed as: OFF switch for flavin mononucleotide
[3] = designed as: ON switch for flavin mononucleotide, no ligand
[4] = ligand present: flavin mononucleotide, designed as: ON switch for flavin mononucleotide

Sequence	apparent Kd [1] [nM]	apparent Kd [2] [nM]	apparent Kd [3] [nM]	apparent Kd [4] [nM]
CUAUUGCGAGGAUAUGAUUUAAAUAACAUGAGGAUCACCCAUGUUUUUACGUUGUUAUGUUCAGAAGGCGUAUUGU	40.1	26.3		
CGCACUGAUAGAGGAUAUGUUUAACAUGAGGAUCACCCAUGUGUACAAGUAUCAAUAUUUAUCAAACAGAAGGCUAUUAGUGCG	4.84	3.88		
AUAAAUCAUGUAGGAUAUGCGUGGCGAAGCUAUGCAGAAGGACAUGAGGAUCACCCAUGUUUUUCCGUCUGCGUACAGACGGAA	308	147		
CUUUUGUGAGGAUAUCAGUAGUAAAAAAAUAAAAUUAUUACUGAGAAGGCACAUGAGGAUCACCCAUGUUCCUC	34	196		
UAUCCACAUGAGGAUCACCCAUGUGAGGAUAUGAUACUAUGUACUUCGGUACAUAGUAUCAGAAGGCACAGGUC	21.3	36.3		
GGUACUCAAAGAGUACUUGGUCGAACAUGAGGAUCACCCAUGUAGGAUAUGCUAAGCAAGAAGUAGCAGAAGGACAUGUGCAGC	14.8	56.5		
GGUGCCAUGUAGAAGGCAGAUCUGAUUCAGAUCUGAGGAUAUACAUGAGGAUCACCCAUGUAAAGCCACCGCACGAGAGUGCAA	70.2	190		
ACCUUACUGGUCAGGAUAUACAGUCUUUGGUGGGUGUAGAAGGGACAUGAGGAUCACCCAUGUAGGUUGCAGCA	175	153		
UUACAGCACGGGUAGGAUAUGUAGGGUGGUACAUGAGGAUCACCCAUGUAUCCACCCUUCUAACGGCAGAAGGGCCUGUCGCUGC			31.8	20.9
UCAGGCUUCGAGAAGGACAUGAAUCGUAGCAUUGCUACGAUGAAAUAUACAUGAGGAUCACCCAUGUAGGAUAUCGGAGUCUGC	5.35	6.13		
UUAUGGUUCAAGAAGGAUGUAUUUGACUUAUACAUAGGAUAUUGUUAAAUUGAUAAUUAAUGUAACAUGAGGAUCACCCAUGUA			8.1	7.39
AGAAACUACGAGAAGGACAUAUGGUUCUUCAGUUACAUGAGGAUCACCCAUGUAGGAUAUCGUAGUUUCAGGAUCGUGAGAUCA	7.33	21.7		
UUUUUGUCAGGAUAUCUAAUCUAGAUGUUCGCAUCUAGAUUAGAGAAGGGACAUGAGGAUCACCCAUGUAGUUU	61.9	253		
GUCAGCUCGUCAGGAUAUACGUCACUGCUUCGGCAGUGUGGUAAGAUCACAUGAGGAUCACCCAUGUAGAAGGGACGAGCUGAG	13.3	296		
AAGAAAUGGGAGUGAUCUGGUUCCGAGGAUAUAGGCAUCGGUACAUGAGGAUCACCCAUGUCCGACUAGAAGGCGGACGGGUCC			34.1	8.76
UUAUUGGGACAGAAGGGCAUUUACAUGAGGAUCACCCAUGUGUAUAGUUGCAGGAUAUGUAUUACAUGUGAAUCAUCAAAGUGC			75.5	25.5
GGAUAAGACAGAGGAUAUACGUGCUAGAGAUACUAGCAAAAUUUCCUCACAUGAGGAUCACCCAUGUAGAAGGCUGUCCUAUCG	16.9	291		
GAAAAGGUAGGAUAUACGAAAACAAAGGGUAGAAACAAAACACAUGAGGAUCACCCAUGUAGAAGGACCAAAAG	36.4	233		
GUGGUACAUGAGGAUCACCCAUGUUAGGAUAUCGCGUGGUUUUUUGCGGCCGCGCGCGCGAGAAGGGACGUCUU	41.4	31.7		
AGAACAUGAGGAUCACCCAUGUUAAGGUCGGUAAAUAAGGGUGAGGAUAUGCUUAAAAUAAGGAAGCAGAAGGUGCUUGGUGCA			183	195
CCUCCACAUGAGGAUCACCCAUGUCAGGAUAUCGUGUGUUUUUUUUCGGUCUUGCGUGCGAGAAGGGACGUCUU	35.6	39.4		
GUAGAGUAGUGAGGAUAUACGAGUUCGAUAGAACGGCGAUCCAAUAAUACAUGAGGAUCACCCAUGUAGAAGGCACUUCUCUAC	9.33	112		
UCGCUGCGAGGAUAUACGUUUGCGCGCUUUCGUUUGCGCGUACAUGAGGAUCACCCAUGUAGAAGGCGCGCCGC	15.9	15.9		
GUUAGUUAAGGAUAUACUGGGAGCUGCGGCGUCUCGCCGCAACAUGAGGAUCACCCAUGUAGAAGGUGACCAUU	320	229		
CGGACCGGCUCAGGAUAUGGGUGCUCAAAAGACAUGAGGAUCACCCAUGUCUCAAGCUGUGCACAUCAGAAGGGAGCUUCGGGU			13.3	16.3
CUUAUAAUUGAAGGAUAUCUAUAUCCAACAUGAGGAUCACCCAUGUUGAGGAUCACCCAUGUAAAGGAGAAGGUUAAUUAUAAG			104	22.7
UGGUUCCUGCAGAAGGUGUAGGCGACUUGCUUGCAAGGAUAUGCACAUGAGGAUCACCCAUGUAGCUAAAAGUUUGCAACGUGG	12.8	65.1		
CCGGUUUAGGAGGAUAUAGGAGUCGAUAGACACCUAGAAGGCCUAACAUGAGGAUCACCCAUGUGACCUACCGG	51.1	177		

Sequence	apparent Kd [1] [nM]	apparent Kd [2] [nM]	apparent Kd [3] [nM]	apparent Kd [4] [nM]
AAUUGACACGUAGGAUAUCGAUCUAUAUUAACACGAGAAGGACGUACAUGAGGAUCACCCAUGUUUAAUGGAGUAGAUAAGUUG	112	257		
CAUUAACUACAAUUACAUGAGGAUCACCCAUGUUUUGGGAUGCAGGAUAUGUGGUAUAUUAAUUAACAGAAGGGCAAUAAUUUU			41.5	36.7
GAUCACUGAGGAUAUACGCAGAUACAAAGUAUCUGAUUGUGACAUGAGGAUCACCCAUGUAGAAGGCAGAGGUC	37.2	124		
ACGAACCUAGGAUAUACAUGAGGAUCACCCAUGUACUACUAUCCAUGAAUGACCCUCGGUAGAAGGAGGAUCAA	18.1	21.5		
GGACCGCUUAGAAUUAGCGGCCGGCAGGAUAUGACAUGAGGAUCACCCAUGUGAACUCCAUUGGGUCAGAAGGGCCACGACACA	23.9	86.4		
AGCUGUGGCCGAGGAUAUGCUACUUCAAUAACCGAAAUAUAAUCGGACAUGAGGAUCACCCAUGUAGAGAAGGCGGUCUCAGCA	14	11		
GCUGCAAAGUAAGGAUAUGCCUAGGAAACCUAGGCAGAAGGUACAUGAGGAUCACCCAUGUUAACCCAAAGGGAAUAAAGCAGC	15.8	25.3		
ACUUUAUUUGAGAAGGUGAAGUGGAAACAUGAGGAUCACCCAUGUAUUAGGAAGCCUAAUUUUAUCAAGGAUAUCAAAUAAAGA			7.93	8.04
ACAAUGUGGUAAGGAUAUCCAAUGGCAUCCCUAGGAGAAGGUAUCACAUGAGGAUCACCCAUGUGAAGGAUGGGUUAUCGCAAA	223	121		
UUAUUUUGUCAAGGAUAUGUAAUAUAGAUUAGAAAACAUGAGGAUCACCCAUGUAUAUGGUGGGAACAGAAGGUGAAUGGUUUA	196	161		
UACUGGUGUGAGAAGGGACGUAUCUCCAUGAGGGUAGGGCUAUUAGAGAAGUCAGGAUAUCACAUGAGGAUCACCCAUGUGACG	8.25	9.9		
AAAAAGUAAGGAUAUCGGCGGCGGCGGAGGCGGCGGCGGCUCGAGAAGGUACAUGAGGAUCACCCAUGUAAAAA	29.2	15.3		
GGGUACGCAGGAUAUACAUGAAAAAAAAAAAAAAAAAAAAAACAUGAGGAUCACCCAUGUAGAAGGGCGUAUCC	232	571		
AGAAUGGGCGAGAAGGGAGUACAUGAGGAUCACCCAUGUGGUUCAUGGUGCUCAGGAUAUCGAUAGACCAAGGAGCGUCUUUGG	20.1	140		
UCCUGACCGAGAGAUAGGAGUAGUAGAAGGCGACCGGUGCCAGAUGACAUGAGGAUCACCCAUGUCGAGGAUAUACUACAGAAU	6.99	9.63		
AUAUCACAAUUAGAACCAAUACGAACAUGAGGAUCACCCAUGUAGGAUAUGCUAGAAGUUGUGUUGCAGAAGGACAUAUACAUU	7.63	6.63		
UAAUAAAGUGUGAGGAUAUGCUGGUCCUUAGAUCAGCAGAAGGCACAUGAGGAUCACCCAUGUAAUAUAUAAAU	40	281		
AUGUUGAGCAGUGUAUUAAUAAAACAUGAGGAUCACCCAUGUAGAAGGCACGAGCUGAUCGCUCGUGAGGAUAUACAUCACUGC	5.15	5.9		
CUAUCGAGGUCACUCGUUAUCACACCAGAAGGGACGGAGGCACAUGAGGAUCACCCAUGUCCUAGUCAGGAUAUGGGUGAGUAG			25.6	5.16
AAUAAUAGCGAGGAUAUCGUAUCGGAAACGAUACGAGAAGGCGUAACAUGAGGAUCACCCAUGUUCCUCAAUAA	38	313		
AUCCGUCGUGUGAGGAUAUAAGAGUUCAAGGUUGUUUAGAAGGUACAUGAGGAUCACCCAUGUCACCCUGAUUG	14.9	14.9		
AAUCCACAUGAGGAUCACCCAUGUGAGGAUAUGAUACUAUGUACUUCGGUACAUAGUAUCAGAAGGCAUAUGAA	25.3	30.4		
CUAAAUCAUGUAGGAUAUGCAUGGCGAAGCUACGCAGAAGGACAUGAGGAUCACCCAUGUCUCUCCGUCUGCGUACAGACGGAG	20.5	119		
ACGUUUUUUGAGGAUAUGCGAUAUUUUUUUAUCGUAGAAGGCGAUACAUGAGGAUCACCCAUGUUUAUGGGCAU	197	204		
GGAUGACAAAGUCAUCCUUAACGAACAUGAGGAUCACCCAUGUAGGAUAUGCUUCUCAAAGAGAAGCAGAAGGACAUGUGCCUU	33.3	256		
GUCCUCAUGACAUGAGGAUCACCCAUGUAUUAUUUGUUAACUGAGGAUAUACUCUUAAUUUUUAUGUAGAAGGCAGAUUCGGUC	35.6	39.9		
UAAUAAUUAUGAGGAUAUAUACAACAUGAGGAUCACCCAUGUACCCAUGUAGUAGAAGGCAUAUUUUUAGUUAAUAACAUAACU			75.2	31.1
